ChEMBL document CHEMBL1137333, “Synthesis, radiosynthesis, and biological evaluation of carbon-11 labeled 2beta-carbomethoxy-3beta-(3'-((Z)-2-haloethenyl)phenyl)nortropanes: candidate radioligands for in vivo imaging of the serotonin transporter with positron emission tomography” (J Med Chem, 2006)

Tests used:
Cynomolgus monkey [1] = test: Uptake in anesthetized cynomolgus monkey caudate after 45.0 mins; type: ADME, organism-based, Caudate nucleus; details: in vivo, 0.75 h
How it was run: (§1)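 Baseline microPET (Concorde P4) regional brain time-activity curves in anesthetized cynomolgus monkey following injection of the [11C]-labelled tracer, with radioactivity followed over the scan.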

Cynomolgus monkey [2] = test: Uptake in anesthetized cynomolgus monkey caudate after 75.0 mins; type: ADME, organism-based, Caudate nucleus; details: in vivo, 1.25 h; how it was run: as §1
Cynomolgus monkey [3] = test: Uptake in anesthetized cynomolgus monkey caudate after 115.0 mins; type: ADME, organism-based, Caudate nucleus; details: in vivo; how it was run: as §1
Cynomolgus monkey [4] = test: Uptake in anesthetized cynomolgus monkey putamen after 1.5 mins; type: ADME, organism-based; details: in vivo, 0.025 h
How it was run: (§2)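 Baseline microPET (Concorde P4) scan in anesthetized cynomolgus monkeys after injection of the carbon-11 labeled tracer, with no chase drug. Regional brain time-activity curves were followed over the scan. Tracer radiochemical purity and specific activity were determined by analytical HPLC at the time of injection.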

Cynomolgus monkey [5] = test: Uptake in anesthetized cynomolgus monkey putamen after 2.5 mins; type: ADME, organism-based; details: in vivo; how it was run: as §2
Cynomolgus monkey [6] = test: Uptake in anesthetized cynomolgus monkey putamen after 6.5 mins; type: ADME, organism-based; details: in vivo; how it was run: as §2
Cynomolgus monkey [7] = test: Ratio of uptake in frontal to cerebellum of anesthetized cynomolgus monkey after 65 mins; type: ADME, organism-based; details: in vivo
How it was run: (§3)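 Baseline microPET (Concorde P4) in anesthetized cynomolgus monkey after injection of the [11C]-labelled tracer. Regional time-activity curves were taken, and each region's uptake was divided by cerebellum uptake (low-SERT reference) at 65, 85 and 105 min postinjection.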

Cynomolgus monkey [8] = test: Ratio of uptake in occipital to cerebellum of anesthetized cynomolgus monkey after 65 mins; type: ADME, organism-based; details: in vivo; how it was run: as §3
Cynomolgus monkey [9] = test: Ratio of uptake in caudate to cerebellum of anesthetized cynomolgus monkey after 85 mins; type: ADME, organism-based; details: in vivo; how it was run: as §3
Cynomolgus monkey [10] = test: Ratio of uptake in midbrain to cerebellum of anesthetized cynomolgus monkey after 85 mins; type: ADME, organism-based; details: in vivo; how it was run: as §3
Cynomolgus monkey [11] = test: Ratio of uptake in pons to cerebellum of anesthetized cynomolgus monkey after 85 mins; type: ADME, organism-based; details: in vivo; how it was run: as §3
Cynomolgus monkey [12] = test: Ratio of uptake in frontal to cerebellum of anesthetized cynomolgus monkey after 85 mins; type: ADME, organism-based; details: in vivo; how it was run: as §3
Cynomolgus monkey [13] = test: Uptake in anesthetized cynomolgus monkey midbrain after 15.5 mins; type: ADME, organism-based; details: in vivo
How it was run: (§4)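 Baseline microPET scan (P4 scanner) of anesthetized cynomolgus monkeys after injection of the carbon-11 labelled nortropane tracer. Two baseline studies were run per tracer. Radioactivity was followed over time in regional brain time-activity curves.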

Cynomolgus monkey [14] = test: Uptake in anesthetized cynomolgus monkey midbrain after 27.5 mins; type: ADME, organism-based; details: in vivo; how it was run: as §4
Cynomolgus monkey [15] = test: Uptake in anesthetized cynomolgus monkey midbrain after 55.0 mins; type: ADME, organism-based; details: in vivo; how it was run: as §4
Cynomolgus monkey [16] = test: Uptake in anesthetized cynomolgus monkey midbrain after 105.0 mins; type: ADME, organism-based; details: in vivo, 1.75 h; how it was run: as §4
Cynomolgus monkey [17] = test: Uptake in anesthetized cynomolgus monkey pons after 1.5 mins; type: ADME, organism-based, Macaca mulatta; details: rhesus monkey, in vivo, 0.025 h; how it was run: as §4
Cynomolgus monkey [18] = test: Uptake in anesthetized cynomolgus monkey pons after 15.5 mins; type: ADME, organism-based; details: in vivo; how it was run: as §2
Cynomolgus monkey [19] = test: Uptake in anesthetized cynomolgus monkey pons after 18.5 mins; type: ADME, organism-based; details: in vivo; how it was run: as §2
Cynomolgus monkey [20] = test: Uptake in anesthetized cynomolgus monkey pons after 27.5 mins; type: ADME, organism-based; details: in vivo; how it was run: as §2
Cynomolgus monkey [21] = test: Uptake in anesthetized cynomolgus monkey pons after 45.0 mins; type: ADME, organism-based; details: in vivo, 0.75 h; how it was run: as §2
Cynomolgus monkey [22] = test: Uptake in anesthetized cynomolgus monkey pons after 55.0 mins; type: ADME, organism-based; details: in vivo; how it was run: as §2
Cynomolgus monkey [23] = test: Uptake in anesthetized cynomolgus monkey pons after 85.0 mins; type: ADME, organism-based; details: in vivo; how it was run: as §2
Cynomolgus monkey [24] = test: Uptake in anesthetized cynomolgus monkey medulla after 1.5 mins; type: ADME, organism-based, Medulla of organ; details: in vivo, 0.025 h; how it was run: as §4
Cynomolgus monkey [25] = test: Uptake in anesthetized cynomolgus monkey putamen after 12.5 mins; type: ADME, organism-based; details: in vivo; how it was run: as §2
Cynomolgus monkey [26] = test: Uptake in anesthetized cynomolgus monkey putamen after 15.5 mins; type: ADME, organism-based; details: in vivo; how it was run: as §2
Cynomolgus monkey [27] = test: Uptake in anesthetized cynomolgus monkey putamen after 45.0 mins; type: ADME, organism-based; details: in vivo, 0.75 h; how it was run: as §2
Cynomolgus monkey [28] = test: Uptake in anesthetized cynomolgus monkey putamen after 85.0 mins; type: ADME, organism-based; details: in vivo; how it was run: as §2
Cynomolgus monkey [29] = test: Uptake in anesthetized cynomolgus monkey putamen after 115.0 mins; type: ADME, organism-based; details: in vivo; how it was run: as §2
Cynomolgus monkey [30] = test: Uptake in anesthetized cynomolgus monkey thalamus after 3.5 mins; type: ADME, organism-based; details: in vivo; how it was run: as §2
Cynomolgus monkey [31] = test: Uptake in anesthetized cynomolgus monkey thalamus after 9.5 mins; type: ADME, organism-based; details: in vivo; how it was run: as §2
Cynomolgus monkey [32] = test: Uptake in anesthetized cynomolgus monkey thalamus after 45.0 mins; type: ADME, organism-based; details: in vivo, 0.75 h; how it was run: as §2
Cynomolgus monkey [33] = test: Uptake in anesthetized cynomolgus monkey thalamus after 55.0 mins; type: ADME, organism-based; details: in vivo; how it was run: as §2
Cynomolgus monkey [34] = test: Uptake in anesthetized cynomolgus monkey thalamus after 85.0 mins; type: ADME, organism-based; details: in vivo; how it was run: as §2
Cynomolgus monkey [35] = test: Uptake in anesthetized cynomolgus monkey thalamus after 105.0 mins; type: ADME, organism-based; details: in vivo, 1.75 h; how it was run: as §2

SMILES: [11CH3]OC(=O)[C@@H]1C2CCC(C[C@@H]1c1cccc(/C=C/Br)c1)N2 (stereo not given in full)
- Drug uptake (Cynomolgus monkey [1]): 6.63
- Drug uptake (Cynomolgus monkey [2]): 6.61
- Drug uptake (Cynomolgus monkey [3]): 6.42
- Drug uptake (Cynomolgus monkey [4]): 0.3
- Drug uptake (Cynomolgus monkey [5]): 1.01
- Drug uptake (Cynomolgus monkey [6]): 4.44
- Ratio (Cynomolgus monkey [7]): 1
- Ratio (Cynomolgus monkey [8]): 0.8
- Ratio (Cynomolgus monkey [9]): 1.5
- Ratio (Cynomolgus monkey [10]): 1.8
- Ratio (Cynomolgus monkey [11]): 1.6
- Ratio (Cynomolgus monkey [12]): 1.2
- Drug uptake (Cynomolgus monkey [13]): 6.32
- Drug uptake (Cynomolgus monkey [14]): 7.01
- Drug uptake (Cynomolgus monkey [15]): 7.74
- Drug uptake (Cynomolgus monkey [16]): 7.72
- Drug uptake (Cynomolgus monkey [17]): 0.34
- Drug uptake (Cynomolgus monkey [18]): 5.76
- Drug uptake (Cynomolgus monkey [19]): 6.46
- Drug uptake (Cynomolgus monkey [20]): 6.51
- Drug uptake (Cynomolgus monkey [21]): 6.91
- Drug uptake (Cynomolgus monkey [22]): 7.56
- Drug uptake (Cynomolgus monkey [23]): 7.24
- Drug uptake (Cynomolgus monkey [24]): 0.4
- Drug uptake (Cynomolgus monkey [25]): 5.62
- Drug uptake (Cynomolgus monkey [26]): 6.07
- Drug uptake (Cynomolgus monkey [27]): 7.28
- Drug uptake (Cynomolgus monkey [28]): 7.16
- Drug uptake (Cynomolgus monkey [29]): 7.1
- Drug uptake (Cynomolgus monkey [30]): 1.54
- Drug uptake (Cynomolgus monkey [31]): 4.3
- Drug uptake (Cynomolgus monkey [32]): 6.07
- Drug uptake (Cynomolgus monkey [33]): 6.4
- Drug uptake (Cynomolgus monkey [34]): 6.55
- Drug uptake (Cynomolgus monkey [35]): 6.47
